The results in this text go back to ChEMBL document CHEMBL1128174, “Enhanced D1 affinity in a series of piperazine ring substituted 1-piperazino-3-arylindans with potential atypical antipsychotic activity” (J Med Chem, 1995).

Assay [1] is filed under the species Rattus norvegicus. The experiment in a line: Cataleptogenic effect in rats. In kind it is functional. In outline:
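Rats scored on a vertical wire grid hourly 1–6 h after dosing; catalepsy counted when immobility lasted at least 15 s.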

The target of assay [2] is T1, Adrenergic receptor alpha-1 (Rattus norvegicus, UniProt P15823+P23944+P43140).
T1 sequence (P15823 whole entry): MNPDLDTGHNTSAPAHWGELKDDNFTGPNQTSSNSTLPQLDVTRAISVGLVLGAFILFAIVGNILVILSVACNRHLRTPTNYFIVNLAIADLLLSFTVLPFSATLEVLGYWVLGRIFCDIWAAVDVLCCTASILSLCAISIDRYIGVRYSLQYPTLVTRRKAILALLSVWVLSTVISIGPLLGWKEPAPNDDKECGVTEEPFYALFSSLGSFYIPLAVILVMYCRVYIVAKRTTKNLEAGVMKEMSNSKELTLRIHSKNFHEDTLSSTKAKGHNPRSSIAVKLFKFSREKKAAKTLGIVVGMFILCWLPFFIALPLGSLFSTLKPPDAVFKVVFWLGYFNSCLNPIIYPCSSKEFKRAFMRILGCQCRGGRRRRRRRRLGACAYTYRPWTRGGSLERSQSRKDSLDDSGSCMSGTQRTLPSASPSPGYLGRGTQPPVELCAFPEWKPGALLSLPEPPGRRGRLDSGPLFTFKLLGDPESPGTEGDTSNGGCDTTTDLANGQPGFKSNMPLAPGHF
T1 sequence (P23944 whole entry): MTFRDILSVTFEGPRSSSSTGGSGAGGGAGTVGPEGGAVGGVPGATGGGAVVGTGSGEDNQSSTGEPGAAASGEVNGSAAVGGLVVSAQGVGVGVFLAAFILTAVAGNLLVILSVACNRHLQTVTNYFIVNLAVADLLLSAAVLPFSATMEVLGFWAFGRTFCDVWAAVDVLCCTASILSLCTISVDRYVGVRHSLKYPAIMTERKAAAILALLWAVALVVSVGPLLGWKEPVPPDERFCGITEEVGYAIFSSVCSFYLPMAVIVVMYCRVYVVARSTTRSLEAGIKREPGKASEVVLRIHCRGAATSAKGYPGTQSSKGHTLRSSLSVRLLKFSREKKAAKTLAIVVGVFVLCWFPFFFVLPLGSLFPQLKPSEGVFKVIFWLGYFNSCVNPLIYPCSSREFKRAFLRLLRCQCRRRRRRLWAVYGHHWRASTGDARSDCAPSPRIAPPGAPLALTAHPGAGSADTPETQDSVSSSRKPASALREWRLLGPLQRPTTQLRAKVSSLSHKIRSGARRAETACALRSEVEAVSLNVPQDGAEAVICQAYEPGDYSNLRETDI
T1 sequence (P43140 whole entry): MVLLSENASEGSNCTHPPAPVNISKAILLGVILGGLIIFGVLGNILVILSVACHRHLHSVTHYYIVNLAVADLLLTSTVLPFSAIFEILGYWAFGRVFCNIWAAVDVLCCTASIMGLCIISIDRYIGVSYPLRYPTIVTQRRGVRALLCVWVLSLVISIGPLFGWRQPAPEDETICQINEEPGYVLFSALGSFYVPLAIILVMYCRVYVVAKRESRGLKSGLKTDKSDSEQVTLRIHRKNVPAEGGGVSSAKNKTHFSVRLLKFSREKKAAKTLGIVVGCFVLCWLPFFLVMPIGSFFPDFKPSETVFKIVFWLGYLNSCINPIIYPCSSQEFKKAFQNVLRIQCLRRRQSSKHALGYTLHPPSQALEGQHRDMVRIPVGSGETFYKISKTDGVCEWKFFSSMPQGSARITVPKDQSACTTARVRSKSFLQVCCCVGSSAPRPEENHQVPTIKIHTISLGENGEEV
Description: Binding affinity against Alpha-1 adrenergic receptor, activity is expressed as IC50 values. Format: protein assay.

The species named for a further assay is Mus musculus. The experiment in a line: Antagonism of methyl phenidate-induced gnawing behavior in mice. In kind it is functional. In outline: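 Test compound given ip (or sc) 2 h before methyl phenidate (60 mg/kg); mice housed in pairs on corrugated cardboard in gnawing cages, 5–9 pairs per dose.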
Assay [3] deals with 5-hydroxytryptamine receptor 2A (Rattus norvegicus, UniProt P14842). Description: Binding affinity for 5-hydroxytryptamine 2A receptor, activity is expressed as IC50 values.
For assay [4], the species on record is Rattus norvegicus. Description: In vitro inhibition of [3H]dopamine uptake in rat corpus striatum homogenates. In kind it is functional.
The species entered for assay [5] is Rattus norvegicus. Description: In vitro inhibition of [3H]5-HT uptake in rat brain (minus pons, medulla oblongata and cerebellum) homogenates. Format: functional.
The target of the next assay is D(2) dopamine receptor (Rattus norvegicus, UniProt P61169). The experiment in a line: Binding affinity against dopamine receptor D2.
In assay [6] the target is T2, D(1A) dopamine receptor (Rattus norvegicus, UniProt P18901). The experiment in a line: Binding affinity for dopamine receptor D1, activity is expressed as IC50 values.
The species entered for assay [7] is Rattus norvegicus. The experiment in a line: In vitro inhibition of [3H]NE uptake in rat occipital lobe (plus temporal cortex) homogenates. Format: functional.
Assay [8] deals with T2, D(1A) dopamine receptor. Description: The compound was tested for the binding affinity against Dopamine receptor D1 activity is expressed as IC50 values. In outline: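 [3H]SCH 23390 displaced from rat striatal membrane preparations; IC50 read from log-concentration–effect curves, two complete curves of five test concentrations run in triplicate over three decades.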

The mark [9] stands for this setting: Rattus norvegicus, read-out: ED50.

D(2) dopamine receptor, sequence (P61169 whole entry): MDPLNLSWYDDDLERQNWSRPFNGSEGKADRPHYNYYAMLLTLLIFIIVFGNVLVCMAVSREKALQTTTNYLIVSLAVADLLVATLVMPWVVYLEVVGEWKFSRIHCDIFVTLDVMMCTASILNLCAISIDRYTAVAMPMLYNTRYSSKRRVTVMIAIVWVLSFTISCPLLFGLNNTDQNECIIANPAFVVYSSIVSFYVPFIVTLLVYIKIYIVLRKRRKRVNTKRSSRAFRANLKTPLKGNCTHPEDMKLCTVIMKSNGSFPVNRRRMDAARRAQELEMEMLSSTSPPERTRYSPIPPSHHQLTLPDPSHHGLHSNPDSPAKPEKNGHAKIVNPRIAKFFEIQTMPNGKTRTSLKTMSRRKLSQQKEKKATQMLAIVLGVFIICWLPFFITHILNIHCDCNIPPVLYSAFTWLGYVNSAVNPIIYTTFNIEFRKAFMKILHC
T2 sequence (P18901 whole entry): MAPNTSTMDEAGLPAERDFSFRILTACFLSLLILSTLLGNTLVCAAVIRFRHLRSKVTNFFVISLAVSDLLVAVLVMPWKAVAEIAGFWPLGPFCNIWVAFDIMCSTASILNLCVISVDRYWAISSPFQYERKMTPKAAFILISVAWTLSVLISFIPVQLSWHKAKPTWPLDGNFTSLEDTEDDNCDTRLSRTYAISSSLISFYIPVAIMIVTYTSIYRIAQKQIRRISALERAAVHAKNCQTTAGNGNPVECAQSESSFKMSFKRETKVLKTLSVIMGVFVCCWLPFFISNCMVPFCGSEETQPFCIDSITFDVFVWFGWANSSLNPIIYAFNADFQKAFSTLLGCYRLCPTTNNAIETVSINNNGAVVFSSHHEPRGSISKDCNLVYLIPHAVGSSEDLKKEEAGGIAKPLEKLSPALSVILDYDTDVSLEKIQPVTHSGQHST
5-hydroxytryptamine receptor 2A, sequence (P14842 whole entry): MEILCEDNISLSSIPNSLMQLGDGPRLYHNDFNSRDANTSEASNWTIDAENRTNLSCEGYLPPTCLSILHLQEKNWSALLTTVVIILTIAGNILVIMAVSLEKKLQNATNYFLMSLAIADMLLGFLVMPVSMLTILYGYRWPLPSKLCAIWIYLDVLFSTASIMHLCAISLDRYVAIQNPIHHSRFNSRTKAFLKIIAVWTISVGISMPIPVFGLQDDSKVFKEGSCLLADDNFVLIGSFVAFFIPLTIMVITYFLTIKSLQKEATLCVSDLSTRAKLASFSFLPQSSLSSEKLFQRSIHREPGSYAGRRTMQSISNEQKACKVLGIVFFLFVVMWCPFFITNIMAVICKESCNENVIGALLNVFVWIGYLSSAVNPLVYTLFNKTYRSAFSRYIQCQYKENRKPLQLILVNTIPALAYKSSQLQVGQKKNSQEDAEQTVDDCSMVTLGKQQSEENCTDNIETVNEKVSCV

Broadly, the IC50 is the concentration that inhibits the measured activity by half. On to `CC1(C)CN(C2CC(c3ccc(F)cc3)c3ccc(Cl)cc32)CCN1` (stereo in doubt; 41), for which the ED50 in the assay listed under Rattus norvegicus [1] (setting [9]) was above 48 µmol/kg; in the assay listed under Mus musculus (Mus musculus, read-out: ED50) it was 6.7 µmol/kg. This molecule registered a concentration for half-maximal inhibition (IC50) in [2] of 39 nM.

Consider `CN1CCN(C2CC(c3ccc(F)cc3)c3ccccc32)CC1(C)C` (stereo in doubt; (-)-39), for which the ED50 in the assay filed under Rattus norvegicus [1] was above 44 µM/kg; in the assay filed under Mus musculus, 7.2 µM/kg. Further, the IC50 is 2.9 nM in [3]; 5200 nM in the assay filed under Rattus norvegicus [4]; 10000 nM in the assay listed under Rattus norvegicus [5]; 12 nM at D(2) dopamine receptor; 4.4 nM in assay [2]; 2.5 nM on D(1A) dopamine receptor [6]. Moreover, the IC50 in the assay filed under Rattus norvegicus [7] worked out at 17000 nM.

For `CN1CCN(C2CC(c3ccc(F)cc3)c3cccc(F)c32)CC1(C)C` (configuration not stated), the ED50 in the assay listed under Rattus norvegicus [1] (setting [9]) is above 90 µmol/kg; in the assay filed under Mus musculus (Mus musculus, read-out: ED50), 6.9 µmol/kg. Besides, the IC50 in assay [2] was 15 nM.

In the case of `CN1CCN(C2CC(c3ccccc3)c3ccc(Cl)cc32)CC1(C)C` (stereo in doubt; 38), the ED50 is above 76 µmol/kg in the assay listed under Rattus norvegicus [1] (setting [9]) and 24 µM/kg in the assay filed under Mus musculus. Also, the IC50 in assay [2] turned out to be 23 nM.

As for `CN1CCN(C2CC(c3ccc(F)cc3)c3ccc(F)cc32)CC1(C)C` (stereo in doubt; 40), the ED50 was above 68 µM/kg in the assay filed under Rattus norvegicus [1] and 2.1 µM/kg in the assay listed under Mus musculus. In assay [2], this molecule came in with a half-inhibitory concentration (IC50) of 12 nM.

For the molecule `OCCN1CCN(C2CC(c3ccc(F)cc3)c3c(Cl)cccc32)CC1` (configuration not stated), the concentration for half-maximal inhibition (IC50) on D(1A) dopamine receptor [8] was 2000 nM.

In the case of `CN1CCN(C2CC(c3ccc(F)cc3)c3cc(Cl)ccc32)CC1(C)C` (configuration not stated), the IC50 in [2] stood at 94 nM. Further, the ED50 in the assay listed under Mus musculus (Mus musculus, read-out: ED50) is above 110 µmol/kg.

On to `CN1CCN(C2CC(c3ccccc3)c3ccc(Cl)cc32)CC1(C)C` (single isomer, unassigned; (-)), for which the ED50 was above 85 µM/kg in the assay filed under Rattus norvegicus [1] and 8.8 µM/kg in the assay listed under Mus musculus. Also, the IC50 is 4.4 nM in [3]; 390 nM in the assay listed under Rattus norvegicus [4]; 4000 nM in the assay listed under Rattus norvegicus [5]; 9.5 nM at D(2) dopamine receptor; 10 nM in assay [2]; 1.1 nM on D(1A) dopamine receptor [6]. Moreover, the IC50 in the assay filed under Rattus norvegicus [7] worked out at 1700 nM.

`CC1(C)CN(C2CC(c3ccsc3)c3ccc(Cl)cc32)CCN1` (single isomer, unassigned; (-)): the ED50 was above 49 µmol/kg in the assay filed under Rattus norvegicus [1] (setting [9]) and 11 µmol/kg in the assay filed under Mus musculus (Mus musculus, read-out: ED50). Further, the IC50 is 1.9 nM in assay [3]; 2700 nM in the assay filed under Rattus norvegicus [4]; 4500 nM in the assay listed under Rattus norvegicus [5]; 7.1 nM on D(2) dopamine receptor; 25 nM in assay [2]; 0.84 nM on D(1A) dopamine receptor [6]. The half-maximal inhibitory concentration (IC50) in the assay filed under Rattus norvegicus [7] was 4000 nM.

For `OCCN1CCN(C2CC(c3ccc(F)cc3)c3cc(Cl)ccc32)CC1` (configuration not stated), the 50% inhibitory concentration (IC50) on D(1A) dopamine receptor [8] is 1800 nM.

As to `CN1CCN(C2CC(c3ccsc3)c3ccc(Cl)cc32)CC1(C)C` (configuration not stated), the ED50 in the assay filed under Rattus norvegicus [1] (setting [9]) turned out to be 44 µmol/kg; in the assay filed under Mus musculus (Mus musculus, read-out: ED50), 1.3 µmol/kg. The IC50 in assay [2] came to 14 nM.

As for `CC1(C)CN(C2CC(c3ccc(F)cc3)c3ccc(Cl)cc32)CCN1` (stereo in doubt; (-)-41), the ED50 in the assay listed under Rattus norvegicus [1] is above 84 µM/kg; in the assay listed under Mus musculus it was 5.6 µM/kg. Besides, the IC50 in assay [3] was determined as 3.7 nM; in the assay listed under Rattus norvegicus [4], 400 nM; in the assay filed under Rattus norvegicus [5], 1800 nM; at D(2) dopamine receptor it was 9 nM; in [2], 12 nM; at D(1A) dopamine receptor [6] it was 1.1 nM. Besides, the IC50 in the assay filed under Rattus norvegicus [7] was 2200 nM.

`CN1CCN(C2CC(c3ccc(F)cc3)c3ccc(F)cc32)CC1(C)C` (stereo in doubt; (-)-40): the figures for the ED50 in the assay listed under Rattus norvegicus [1] (setting [9]) and in the assay filed under Mus musculus were 42 µmol/kg and 1 µM/kg, respectively. Moreover, the concentration for half-maximal inhibition (IC50) in assay [3] is 1.9 nM; in the assay listed under Rattus norvegicus [4] it was 4000 nM; in the assay filed under Rattus norvegicus [5], 12000 nM; on D(2) dopamine receptor, 6.8 nM; in assay [2] it was 4.7 nM; at D(1A) dopamine receptor [6], 0.71 nM. For the same molecule, the IC50 in the assay filed under Rattus norvegicus [7] was above 10000 nM.

As to `CN1CCN(C2CC(c3ccccc3)c3ccccc32)CC1` (configuration not stated), the IC50 is 480 nM at D(1A) dopamine receptor [8] and 690 nM at D(2) dopamine receptor.

With `OCCN1CCN(C2CC(c3ccc(F)cc3)c3ccc(Cl)cc32)CC1` (configuration not stated), the half-inhibitory concentration (IC50) at D(1A) dopamine receptor [8] was 8.3 nM.
